Laboratory results from ChEMBL document CHEMBL1142221, “Nootropic alpha7 nicotinic receptor allosteric modulator derived from GABAA receptor modulators” (Proc Natl Acad Sci U S A, 2007).
pEC50: −log10 of the molar value. The source made the active and inactive calls. No cut-off for these calls is given here.

What was measured:
[1] = molecular target: GABA-A receptor; alpha-2/beta-3/gamma-2 (Homo sapiens) (UniProt P18507+P28472+P47869); assay: Activation of human GABAA alpha-2-beta-3-gamma-2L receptor expressed in Xenopus oocytes assessed as modulation of GABA-induced current by measuring ratio of I/Imax current by two-electrode voltage-clamp method; conditions: Oocyte
[2] = molecular target: T1, 5-hydroxytryptamine receptor 3A (Homo sapiens) (UniProt P46098); assay: Activity at human 5HT3A receptor expressed in Xenopus oocytes assessed as stimulation of […] current at 10 uM by two-electrode voltage-clamp method; type: cell-based; conditions: Oocyte
T1 sequence (whole entry): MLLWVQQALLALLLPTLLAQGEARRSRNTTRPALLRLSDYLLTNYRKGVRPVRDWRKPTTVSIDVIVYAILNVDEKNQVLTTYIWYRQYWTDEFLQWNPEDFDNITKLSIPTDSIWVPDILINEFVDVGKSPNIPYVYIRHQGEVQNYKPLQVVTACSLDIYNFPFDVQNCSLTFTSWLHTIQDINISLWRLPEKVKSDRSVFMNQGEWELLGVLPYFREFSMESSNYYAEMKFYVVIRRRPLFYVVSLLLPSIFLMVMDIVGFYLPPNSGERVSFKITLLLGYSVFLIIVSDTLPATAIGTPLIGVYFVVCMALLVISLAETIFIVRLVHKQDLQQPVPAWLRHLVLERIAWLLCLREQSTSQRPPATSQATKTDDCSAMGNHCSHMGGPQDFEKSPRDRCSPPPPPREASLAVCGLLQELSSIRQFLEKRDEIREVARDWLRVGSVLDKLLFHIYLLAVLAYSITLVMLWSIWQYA
Outline: (§1)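 Oocytes injected with 0.005–50 ng mRNA per subunit (α4β2 and α3β4 at 1:1; α1β1γδ at 1:1:1:1; α7 and 5-HT3A single). Two-electrode voltage clamp at −70 mV, 3–14 days post-injection. Ca²⁺-free Ringer's with BaCl₂ replacing Ca²⁺ (pH 7.4) to limit Ca²⁺-activated Cl⁻ currents. Rapid linear-array application. Current expressed as I/I_max; concentration–effect data fit to a four-parameter logistic. For α7, agonist was fixed at EC₅.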

[3] = molecular target: T2, Neuronal acetylcholine receptor subunit alpha-7 (Homo sapiens, UniProt P36544); assay: Activation of human alpha-7 nAChR expressed in Xenopus oocytes assessed as modulation of nicotine-induced current by measuring ratio of I/Imax current by two-electrode voltage-clamp method; type: cell-based; conditions: Oocyte
T2 sequence (P36544 whole entry): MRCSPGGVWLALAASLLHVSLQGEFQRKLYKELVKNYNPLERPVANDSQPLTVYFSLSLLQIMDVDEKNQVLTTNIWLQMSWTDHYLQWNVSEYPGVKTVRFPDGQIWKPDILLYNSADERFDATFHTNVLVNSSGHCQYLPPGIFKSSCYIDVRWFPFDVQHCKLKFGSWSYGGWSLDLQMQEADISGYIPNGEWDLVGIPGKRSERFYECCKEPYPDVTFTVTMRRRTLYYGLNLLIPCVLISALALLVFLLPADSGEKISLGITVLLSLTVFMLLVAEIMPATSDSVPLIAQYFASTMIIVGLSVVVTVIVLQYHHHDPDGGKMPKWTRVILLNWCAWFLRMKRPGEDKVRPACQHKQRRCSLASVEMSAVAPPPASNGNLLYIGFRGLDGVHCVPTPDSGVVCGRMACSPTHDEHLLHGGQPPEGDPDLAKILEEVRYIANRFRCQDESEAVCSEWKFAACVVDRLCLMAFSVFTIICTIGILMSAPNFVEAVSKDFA
Outline: as §1

[4] = molecular target: T3, GABA-A receptor; alpha-2/beta-3/gamma-2 (Homo sapiens, UniProt P18507+P28472+P47869); assay: Activation of human GABAA alpha-2-beta-3-gamma-2L receptor expressed in Xenopus oocytes assessed as modulation of GABA-induced current by two-electrode voltage-clamp method
T3 sequence (P18507 whole entry): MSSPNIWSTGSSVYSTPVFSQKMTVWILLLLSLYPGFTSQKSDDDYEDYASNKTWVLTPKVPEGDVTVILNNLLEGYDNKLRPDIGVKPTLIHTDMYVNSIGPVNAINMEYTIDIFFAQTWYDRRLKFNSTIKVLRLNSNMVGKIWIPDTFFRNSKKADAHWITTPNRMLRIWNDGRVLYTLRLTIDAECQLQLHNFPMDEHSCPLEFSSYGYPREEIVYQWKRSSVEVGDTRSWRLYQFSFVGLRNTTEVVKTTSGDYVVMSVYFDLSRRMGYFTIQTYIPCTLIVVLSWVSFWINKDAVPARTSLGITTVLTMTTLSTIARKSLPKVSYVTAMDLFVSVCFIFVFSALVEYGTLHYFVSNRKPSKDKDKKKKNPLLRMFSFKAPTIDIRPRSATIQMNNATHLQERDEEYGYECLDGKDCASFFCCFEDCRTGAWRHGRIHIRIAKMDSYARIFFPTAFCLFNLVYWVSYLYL
T3 sequence (P28472 whole entry): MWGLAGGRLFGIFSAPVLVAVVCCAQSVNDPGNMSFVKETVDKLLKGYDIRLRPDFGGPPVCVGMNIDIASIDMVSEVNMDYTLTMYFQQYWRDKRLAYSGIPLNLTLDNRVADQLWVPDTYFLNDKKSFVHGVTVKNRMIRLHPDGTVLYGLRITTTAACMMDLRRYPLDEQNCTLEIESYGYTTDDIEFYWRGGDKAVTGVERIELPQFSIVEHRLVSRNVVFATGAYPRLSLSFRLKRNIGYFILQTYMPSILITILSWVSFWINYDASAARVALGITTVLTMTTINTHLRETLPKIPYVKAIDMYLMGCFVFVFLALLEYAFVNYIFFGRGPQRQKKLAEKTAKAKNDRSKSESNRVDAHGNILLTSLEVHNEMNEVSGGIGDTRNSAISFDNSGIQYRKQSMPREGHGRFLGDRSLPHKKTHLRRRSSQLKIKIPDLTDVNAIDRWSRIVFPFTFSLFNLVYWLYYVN
T3 sequence (P47869 whole entry): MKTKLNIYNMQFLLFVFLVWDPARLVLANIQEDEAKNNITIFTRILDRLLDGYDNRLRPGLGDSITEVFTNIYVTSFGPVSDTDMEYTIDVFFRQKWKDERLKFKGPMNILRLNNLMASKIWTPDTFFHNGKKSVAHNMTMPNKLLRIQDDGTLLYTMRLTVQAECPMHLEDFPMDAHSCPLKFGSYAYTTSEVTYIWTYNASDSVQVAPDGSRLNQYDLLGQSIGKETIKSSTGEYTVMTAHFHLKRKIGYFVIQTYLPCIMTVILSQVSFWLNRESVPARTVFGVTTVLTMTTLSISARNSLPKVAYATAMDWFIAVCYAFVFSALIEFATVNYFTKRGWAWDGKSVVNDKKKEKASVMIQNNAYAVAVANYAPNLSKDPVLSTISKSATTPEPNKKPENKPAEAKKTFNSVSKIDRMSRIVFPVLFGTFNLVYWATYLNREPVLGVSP

[5] = molecular target: T4, Neuronal acetylcholine receptor; alpha4/beta2 (Homo sapiens) (UniProt P17787+P43681); assay: Activity at human nAChR alpha4beta2 expressing Xenopus oocytes assessed as stimulation of nicotine-induced current at 10 uM by two-electrode voltage-clamp method; type: cell-based; conditions: Oocyte
Outline: as §1

[6] = molecular target: T4, Neuronal acetylcholine receptor; alpha4/beta2 (Homo sapiens); assay: Activation of human nAChR alpha-4-beta-2 expressed in Xenopus oocytes assessed as modulation of nicotine-induced current by measuring ratio of I/Imax current by two-electrode voltage-clamp method; type: cell-based; conditions: Oocyte
Outline: as §1

[7] = molecular target: T2, Neuronal acetylcholine receptor subunit alpha-7; assay: Activation of human alpha-7 nAChR expressed in Xenopus oocytes assessed as modulation of nicotine-induced current by two-electrode voltage-clamp method; type: cell-based, Oocyte
Outline: as §1

With `CCOC(=O)/C(=C\Nc1ccc(OCC)cc1)C(=O)c1ccccc1Cl` the Ratio [1] was 0.93, the Activity [2] was “inactive” and the Ratio [3] was 0.86. For the same molecule, the pEC50 [4] was 6.70, the Activity [5] was “inactive” and the Activity [6] was “inactive”. For the same molecule, the pEC50 [7] was 5.74.
